A selection: hits, their analogues and other compounds. The true share with any hit is near 4.6%.
OX1R antag-1 = antagonists of human orexin 1 receptor (OX1R). AID 485270, 2010. actives 1.8% (n = 330,000). inhibition, % at 6.6 µM. OX1R-expressing cells, FRET antagonist read-out; in the data active = inhibition mostly above about 38%, no sharp cut-off; inactive = mostly below about 40%;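 note: 0% = agonist challenge alone and 100% = reference antagonist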
GPR7 antag = GPR7 receptor antagonists, primary screen, cell-based, fluorescence, single concentration; Neuropeptides B/W receptor type 1 (Homo sapiens), P48145; GPR7-expressing cells, fluorescence antagonist assay; inhibition, % at 4.4 µM; actives 1.1% (n = 290,000); AID 1861, 2009; in the data active = inhibition above about 16%, passing the limit was not always enough;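 note: cells stimulated with the agonist NPW; 0% = agonist with vehicle and 100% = vehicle without agonist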
Target sequence (P48145 whole entry, looked up): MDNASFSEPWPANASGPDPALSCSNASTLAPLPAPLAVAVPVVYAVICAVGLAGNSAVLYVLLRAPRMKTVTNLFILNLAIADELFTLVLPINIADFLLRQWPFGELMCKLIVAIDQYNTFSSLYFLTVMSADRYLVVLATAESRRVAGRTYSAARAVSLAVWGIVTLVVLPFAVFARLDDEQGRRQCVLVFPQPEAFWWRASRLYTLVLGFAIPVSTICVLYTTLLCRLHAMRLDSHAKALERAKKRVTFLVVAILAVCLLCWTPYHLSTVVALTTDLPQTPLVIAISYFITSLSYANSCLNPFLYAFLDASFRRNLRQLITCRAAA
CHO parental Ca = ATP-evoked calcium signal inhibitors, parental CHO, primary screen, counter-screen for OX1R antagonist project, cell-based, fluorescence, Fluo-8 calcium dye | parental CHO-K1, ATP-induced calcium, Fluo-8 fluorescence | inhibition, % at 5.6 µM | actives 0.63% (n = 330,000) | AID 463079, 2010;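 active = inhibition above that plate's mean sample inhibition plus 3 SD, cut at about 26% in these data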;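 note: 0% = ATP-challenged DMSO wells and 100% = DMSO wells without ATP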
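Test system: untransfected parental CHO cell line; also added: ATP stimulus; dosing: 5.6 µM, single dose; signal: calcium-sensitive Fluo-8 fluorescence; measure: percent inhibition of ATP-evoked calcium rise, normalized to controls; benchmarks: low control ATP plus DMSO, high control DMSO only; replication: one well per compound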
TAAR1 antag = human TAAR1 antagonists, primary screen, Fluo-8 calcium fluorescence, CHO RD-HGA16 cells; antagonist; inhibition, % at 3 µM; actives 1.5% (n = 360,000);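 active = inhibition above a per-plate cutoff, the mean inhibition of test compounds on that plate plus 3 SD, cut at about 49% in these data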;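 note: 0% = DMSO plus EC80 beta-PEA response and 100% = DMSO alone without agonist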
Target sequence (Q96RJ0 whole entry, looked up): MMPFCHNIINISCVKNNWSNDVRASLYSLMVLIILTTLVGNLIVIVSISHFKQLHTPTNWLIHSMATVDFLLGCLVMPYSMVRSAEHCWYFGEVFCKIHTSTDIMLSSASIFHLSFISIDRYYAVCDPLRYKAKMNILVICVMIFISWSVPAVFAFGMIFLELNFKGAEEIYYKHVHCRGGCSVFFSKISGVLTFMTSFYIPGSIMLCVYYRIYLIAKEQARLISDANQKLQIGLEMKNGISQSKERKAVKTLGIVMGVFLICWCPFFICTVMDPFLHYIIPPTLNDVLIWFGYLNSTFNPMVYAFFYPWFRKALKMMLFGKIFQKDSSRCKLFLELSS
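Test system: hTAAR1-expressing CHO RD-HGA16 cells, Gα16-coupled; Probe or stimulus: EC80 β-phenethylamine stimulus; Compound dosing: single nominal final test compound concentration of 3 µM; Timing: 140 s kinetic read after compound, 140 s after agonist; Signal: Fluo-8 calcium-sensitive fluorescence; Measure: % inhibition of agonist calcium response; Controls: DMSO and EC80 PEA controls.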
OX1R antag-2 = OX1R (HCRTR1) antagonists, primary screen, fluorescence, CHO/OX1R cells, Fluo-8 calcium, orexin A; AID 434989, 2010; Fluo-8 calcium fluorescence; Orexin/Hypocretin receptor type 1 (Homo sapiens), O43613; inhibition, % at 5 µM; actives 0.43% (n = 330,000);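 active = inhibition above its plate's threshold, mean inhibition of all tested compounds on the plate plus 3 SD, cut at about 37% in these data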;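 note: 0% = orexin A challenge wells and 100% = SB-334867-A antagonist wells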
TAAR1 agonist = human TAAR1 agonists, primary screen, Fluo-8 calcium fluorescence, CHO RD-HGA16 cells. actives 0.99% (n = 360,000). activation, % at 3 µM. vehicle wells 0%, saturating PEA agonist 100%. Trace amine-associated receptor 1 (Homo sapiens), Q96RJ0;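 active = activation above the mean activation of all test compounds in the run plus 3 SD, cut at about 38% in these data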
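System: CHO-derived RD-HGA16 cells with stable Gα16 and human TAAR1 / Times: 17-24 h plating, Fluo-8 75 min 37 °C, 30 min RT / Technique: calcium-sensitive Fluo-8 signal, excitation 470-495, emission 515-575 nm / Measure: % activation relative to PEA EC100 response / Benchmarks: DMSO and PEA EC100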
OX1R HTRF confirm = OX1R (HCRTR1) antagonists, confirmation, cell-based, HTRF; shares compounds with OX1R antag-1; OX1R-expressing cells, HTRF antagonist assay; inhibition, % at 6.6 µM; actives 49% (n = 1,800); AID 492964, 2010; in the data active = inhibition above about 55%;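 note: CHO cells expressing OX1R stimulated with orexin A at about EC80; 0% = agonist challenge alone and 100% = reference antagonist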
CHO-K1 HTRF = signal inhibition in parental CHO-K1 cells, counter-screen for OX1R antagonist project, cell-based, HTRF | shares compounds with OX1R antag-1 | HTRF counterscreen | inhibition, % at 6.6 µM | actives 48% (n = 1,800); in the data active = inhibition above about 17%;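 note: 0% = agonist challenge with vehicle and 100% = vehicle alone without agonist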
An asterisk follows results filed as active; / = no result given.

SMILES	OX1R antag-1	GPR7 antag	CHO parental Ca	TAAR1 antag	OX1R antag-2	TAAR1 agonist	OX1R HTRF confirm	CHO-K1 HTRF
Cc1cc(NC(=O)Cc2c(C)[nH]c3ccccc23)ccc1Oc1cccnc1	/	/	/	6	/	7	/	/
O=C(COC(=O)C(Cc1ccccc1)NC(=O)c1ccc(Cl)cc1)c1ccc(Cl)cc1 (centres undefined)	11	-3	-3	22	-17	3	/	/
COc1ccc(-c2csc3nc(C)nc(N4CCCCC4)c23)cc1OC	16	-3	-14	5	-21	1	/	/
CC(C)CCN(C)[C@H]1C[C@H]2c3[nH]c4ccccc4c3CCN2C[C@H]1[C@H](C)O	/	/	/	-18	/	11	/	/
COc1ccc(NC(=O)/C(=C\c2ccc3c(c2)OCO3)NC(C)=O)cc1	19	-4	2	1	5	3	/	/
O=C(CSc1nc2ccc(NC(=O)CSc3nnnn3Cc3ccccc3)cc2s1)Nc1ccccc1	22	-8	11	28	6	1	/	/
Oc1ccc(Nc2nc(-c3ccccc3)nc3ccccc23)cc1	-5	-6	6	/	-11	/	/	/
N#CC(C#N)=Cc1c[nH]c(=O)c(C#N)c1Nc1ccccc1	88*	/	10	-10	4	2	44	62*
COc1ccc(NC(=S)Nc2cccc([N+](=O)[O-])c2)cc1	8	3	-2	16	-2	8	/	/
COCCN=C1Sc2ccccc2[C@@H]2C[C@H]3[C@H](CON3C)CN12	/	/	/	-8	/	1	/	/
COCc1[nH]nc2c1C(c1cccc(C(F)(F)F)c1)NC2=O (centres undefined)	/	/	/	-4	/	1	/	/
COC(=O)c1c(=O)n(O)c2ccc(OC)cc2[n+]1[O-]	88*	-6	-11	/	-12	/	33	47*
COc1ccc(NC(=O)CCNS(=O)(=O)c2cccc3nsnc23)cc1OC	84*	-7	-1	2	-4	3	30	25*
O=C(NNc1c2ccccc2nc2ccccc12)c1ccccc1O	84*	-1	4	54*	1	10	61*	1
COc1ccc(NC(=O)c2cc(S(=O)(=O)N3CCOCC3)ccc2C)cc1S(=O)(=O)N1CCCCC1	/	/	/	36	/	7	/	/
COc1ccc(/C=N/NC(=O)Nc2cccc3nsnc23)cc1OC	82*	10	-13	10	19	7	67*	-5
CC(C)Oc1ccc(C(=O)Nc2cccc3cccnc23)cc1	79*	-9	-20	25	19	-2	7	-7
O=C1NCCOC(=O)[C@H](Cc2ccc(F)cc2)CC/C=C/C[C@H]1CC(=O)N(CCO)Cc1ccccc1	8	/	-20	13	-29	1	/	/
COc1ccccc1NC(=O)C1=C(C)Nc2nc(CCCO)nn2C1c1ccc2c(c1)OCO2 (centres undefined)	41	-6	-12	-16	-16	11	/	/
O=C(NNc1c2ccccc2nc2ccccc12)c1ccccc1Cl	83*	-7	1	-10	-14	2	50	-1
CCOC(=O)n1cnc2nc(N)nc(SC)c21	/	/	/	-11	/	2	/	/
Cc1csc2c(N3CCN(C(=O)NC(C)(C)C)CC3)ncnc12	9	-12	-4	5	-16	7	/	/
N#CC(C#N)=Cc1c(N2CCN(c3ccccc3)CC2)nc2ccccn2c1=O	3	-9	-12	0	-18	7	/	/
CNC(=O)COC(=O)c1ccc([N+](=O)[O-])cc1Cl	120*	-2	-13	-26	-10	1	46	74*
O=C(O)COc1ccccc1/C=C1\SC(=S)N(/N=C/c2ccccc2O)C1=O	98*	-8	6	-12	-1	5	70*	46*
SMILES	OX1R antag-1	GPR7 antag	CHO parental Ca	TAAR1 antag	OX1R antag-2	TAAR1 agonist	OX1R HTRF confirm	CHO-K1 HTRF
O=C(Nc1ccc2nc(-c3cccs3)[nH]c2c1)c1cccs1	93*	-8	-4	25	10	17	25	0
Cc1cc(C)c(NC(=O)C2CCCN2CCOC(=O)c2cccc([N+](=O)[O-])c2)c(C)c1 (centres undefined)	97*	-4	-15	-5	-7	5	70*	8
Cc1noc(C)c1COc1cccc(C(=O)OC(C)C(=O)Nc2c(C)n(C)n(-c3ccccc3)c2=O)c1 (centres undefined)	11	-19	-13	-11	-15	3	/	/
CN(C(=O)COC(=O)/C=C/c1cccc([N+](=O)[O-])c1)C1CCS(=O)(=O)C1 (centres undefined)	90*	-11	-11	-3	-18	1	41	43*
CC1=C(C(=O)Nc2ccc(CC(=O)NCc3ccc(OC(C)C)cc3)cc2)SCCO1	3	12	-19	-59	-22	0	/	/
Cc1ccc2nc3c(cc(C(=O)NCCCn4ccnc4)n3C)c(=O)n2c1	80*	2	-17	-11	-13	4	23	30*
COc1cc(NC(=O)c2ccno2)cc(C(=O)Nc2cccc(C(F)(F)F)c2)c1	18	/	27	38	15	18	/	/
COc1cc(/C=C2\OC(=O)c3c(OC)cccc32)ccc1O	79*	-2	0	10	-14	12	58*	13
Cc1sc2ncnc(N3CCC(C(=O)NNC(=O)c4ccc(Cl)cc4)CC3)c2c1C	34	/	-10	44	-22	10	/	/
CCc1ccccc1N(C(=O)c1snc(C(N)=O)c1N)C(C(=O)NCC1CCCO1)c1ccc(N(C)C)cc1 (centres undefined)	/	0	/	-7	/	-1	/	/
CCn1c2ccccc2c2cc(NC(=O)c3cc(C)on3)ccc21	88*	-5	-2	-32	16	6	64*	7
Cc1ccc(C(C)C)c(OCCN(C)C)c1	8	-7	-9	10	-18	7	/	/
CC(=O)Nc1ccc(C(=O)NNC(=O)c2cc([N+](=O)[O-])cc([N+](=O)[O-])c2)cc1	80*	-5	-11	-7	-3	7	49	73*
N#C/C(=C\c1ccc([N+](=O)[O-])cc1)c1ccccn1	121*	-10	-14	4	-7	-2	53	51*
CCOC(=O)Cc1csc(NC(=O)CSc2ncnc3c2cnn3-c2ccc(OC)cc2)n1	80*	-2	13	50*	29	18	27	4

Screening data as filed in PubChem BioAssay.
